Measured values as given in ChEMBL document CHEMBL1144684, “Evaluation of a series of naphthamides as potent, orally active vascular endothelial growth factor receptor-2 tyrosine kinase inhibitors” (J Med Chem, 2008).
The source made the active and inactive calls. The calls are words filed in the database; no cut-off is given here.

Columns and labels:
HUVEC [1] = experiment: Selectivity of IC50 for VEGF-induced proliferation over IC50 for bFGF-induced proliferation of HUVEC; assay type: functional, Homo sapiens
Outline: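 HUVECs were seeded at 3000 cells/well in DMEM/10% FBS with pen/strep and cultured for 22 h. They were preincubated 2 h with serially diluted compound, then stimulated with 50 ng/mL VEGF or 20 ng/mL bFGF for 72 h at 37 °C, 5% CO2. Cells were washed, frozen at -70 °C and stained with CyQuant. IC50s came from a four-parameter logistic fit, averaged over ≥2 experiments; the VEGF IC50 was compared against the bFGF IC50.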

[2] = Intrinsic clearance in rat liver microsomes at 1 uM; assay type: ADME, Microsome; conditions: read-out: Stability
Outline: (§1)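 Human or rat liver microsomes (0.25 mg protein/mL) with 1 mM NADPH, 2 mM MgCl2 in 50 mM potassium phosphate pH 7.4 at 37 °C; compound 1 µM final. Sampled 0–40 min into acetonitrile, LC-MS/MS; ln % remaining vs time slope gives T1/2; CLint = (0.693/T1/2)/0.25 mg/mL.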

[3] = Intrinsic clearance in human liver microsomes at 1 uM; assay type: ADME, Microsome; conditions: read-out: Stability; outline: as §1
[4] = Clearance in Sprague-Dawley rat at 0.5 mg/kg, iv; assay type: ADME, organism-based; set-up: dose 0.5 mg/kg, route intravenous; conditions: in vivo
Outline: (§2)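 Male Sprague–Dawley rats dosed iv via femoral vein as DMSO solution (1 or 0.5 mg/kg) or po by gavage as OraPlus suspension (pH 2.0–2.2 with methanesulfonic acid; 10 or 2 mg/kg). Serial jugular blood over 12–24 h; plasma acetonitrile precipitation, LC-MS/MS (MRM) with internal standard; noncompartmental parameters.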

[5] = Volume of distribution at steady state in Sprague-Dawley rat at 0.5 mg/kg, iv; assay type: ADME, organism-based; set-up: dose 0.5 mg/kg, route intravenous; conditions: in vivo, read-out: Vdss
Outline: (§3)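 Male Sprague–Dawley rats dosed iv at 0.5 mg/kg as DMSO solution or po at 2 mg/kg as suspension in 100% OraPlus. Serial jugular blood, plasma LC-MS/MS quantitation, noncompartmental analysis.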

[6] = Half life in Sprague-Dawley rat at 0.5 mg/kg, iv; assay type: ADME, organism-based; set-up: dose 0.5 mg/kg, route intravenous; conditions: in vivo; outline: as §2
[7] = AUC (0 to infinity) in Sprague-Dawley rat at 2 mg/kg, po; assay type: ADME, organism-based; set-up: time infinity, dose 2 mg/kg, route oral; conditions: plasma; outline: as §2
[8] = Cmax in Sprague-Dawley rat at 2 mg/kg, po; assay type: ADME, organism-based; set-up: dose 2 mg/kg, route oral; conditions: in vivo; outline: as §2
[9] = Tmax in Sprague-Dawley rat at 2 mg/kg, po; assay type: ADME, organism-based; set-up: dose 2 mg/kg, route oral; conditions: in vivo; outline: as §3
[10] = Oral bioavailability in Sprague-Dawley rat at 2 mg/kg; assay type: ADME, organism-based; conditions: in vivo; outline: as §3
Angiopoietin-1 receptor = Angiopoietin-1 receptor (Homo sapiens, UniProt Q02763); experiment: Inhibition of Tie2
Angiopoietin-1 receptor, sequence (Q02763 whole entry): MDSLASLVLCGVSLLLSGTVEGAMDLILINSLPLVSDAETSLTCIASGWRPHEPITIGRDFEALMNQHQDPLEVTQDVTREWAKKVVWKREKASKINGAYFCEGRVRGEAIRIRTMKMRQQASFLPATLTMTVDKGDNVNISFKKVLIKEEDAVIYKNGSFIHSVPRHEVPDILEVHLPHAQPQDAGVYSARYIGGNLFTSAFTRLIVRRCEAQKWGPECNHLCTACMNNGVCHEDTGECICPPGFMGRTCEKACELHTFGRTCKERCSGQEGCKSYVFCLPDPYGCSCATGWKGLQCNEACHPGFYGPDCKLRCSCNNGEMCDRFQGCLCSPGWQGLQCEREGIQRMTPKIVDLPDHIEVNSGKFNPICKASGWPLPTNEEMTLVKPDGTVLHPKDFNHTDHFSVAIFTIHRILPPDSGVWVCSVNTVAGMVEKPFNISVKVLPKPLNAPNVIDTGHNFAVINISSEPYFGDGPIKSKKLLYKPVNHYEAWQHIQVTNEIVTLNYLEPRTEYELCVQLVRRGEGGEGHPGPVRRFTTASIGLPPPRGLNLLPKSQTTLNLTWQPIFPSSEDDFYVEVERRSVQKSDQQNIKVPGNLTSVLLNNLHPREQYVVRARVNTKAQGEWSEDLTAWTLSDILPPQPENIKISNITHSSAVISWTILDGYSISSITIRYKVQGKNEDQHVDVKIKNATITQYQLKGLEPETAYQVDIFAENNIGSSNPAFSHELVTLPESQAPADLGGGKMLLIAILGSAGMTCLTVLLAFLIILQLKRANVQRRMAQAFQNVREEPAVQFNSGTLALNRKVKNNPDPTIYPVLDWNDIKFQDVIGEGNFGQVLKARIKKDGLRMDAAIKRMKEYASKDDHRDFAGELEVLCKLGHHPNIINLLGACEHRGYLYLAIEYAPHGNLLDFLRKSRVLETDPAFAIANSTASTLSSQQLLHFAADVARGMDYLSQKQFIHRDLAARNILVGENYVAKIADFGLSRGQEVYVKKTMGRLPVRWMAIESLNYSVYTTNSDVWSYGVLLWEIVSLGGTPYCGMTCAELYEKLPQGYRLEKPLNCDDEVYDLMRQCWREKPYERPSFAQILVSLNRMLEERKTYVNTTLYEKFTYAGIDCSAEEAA

[11] = target: Hepatocyte growth factor receptor (Homo sapiens, UniProt P08581); experiment: Inhibition of c-Met
Hepatocyte growth factor receptor, sequence (P08581 whole entry): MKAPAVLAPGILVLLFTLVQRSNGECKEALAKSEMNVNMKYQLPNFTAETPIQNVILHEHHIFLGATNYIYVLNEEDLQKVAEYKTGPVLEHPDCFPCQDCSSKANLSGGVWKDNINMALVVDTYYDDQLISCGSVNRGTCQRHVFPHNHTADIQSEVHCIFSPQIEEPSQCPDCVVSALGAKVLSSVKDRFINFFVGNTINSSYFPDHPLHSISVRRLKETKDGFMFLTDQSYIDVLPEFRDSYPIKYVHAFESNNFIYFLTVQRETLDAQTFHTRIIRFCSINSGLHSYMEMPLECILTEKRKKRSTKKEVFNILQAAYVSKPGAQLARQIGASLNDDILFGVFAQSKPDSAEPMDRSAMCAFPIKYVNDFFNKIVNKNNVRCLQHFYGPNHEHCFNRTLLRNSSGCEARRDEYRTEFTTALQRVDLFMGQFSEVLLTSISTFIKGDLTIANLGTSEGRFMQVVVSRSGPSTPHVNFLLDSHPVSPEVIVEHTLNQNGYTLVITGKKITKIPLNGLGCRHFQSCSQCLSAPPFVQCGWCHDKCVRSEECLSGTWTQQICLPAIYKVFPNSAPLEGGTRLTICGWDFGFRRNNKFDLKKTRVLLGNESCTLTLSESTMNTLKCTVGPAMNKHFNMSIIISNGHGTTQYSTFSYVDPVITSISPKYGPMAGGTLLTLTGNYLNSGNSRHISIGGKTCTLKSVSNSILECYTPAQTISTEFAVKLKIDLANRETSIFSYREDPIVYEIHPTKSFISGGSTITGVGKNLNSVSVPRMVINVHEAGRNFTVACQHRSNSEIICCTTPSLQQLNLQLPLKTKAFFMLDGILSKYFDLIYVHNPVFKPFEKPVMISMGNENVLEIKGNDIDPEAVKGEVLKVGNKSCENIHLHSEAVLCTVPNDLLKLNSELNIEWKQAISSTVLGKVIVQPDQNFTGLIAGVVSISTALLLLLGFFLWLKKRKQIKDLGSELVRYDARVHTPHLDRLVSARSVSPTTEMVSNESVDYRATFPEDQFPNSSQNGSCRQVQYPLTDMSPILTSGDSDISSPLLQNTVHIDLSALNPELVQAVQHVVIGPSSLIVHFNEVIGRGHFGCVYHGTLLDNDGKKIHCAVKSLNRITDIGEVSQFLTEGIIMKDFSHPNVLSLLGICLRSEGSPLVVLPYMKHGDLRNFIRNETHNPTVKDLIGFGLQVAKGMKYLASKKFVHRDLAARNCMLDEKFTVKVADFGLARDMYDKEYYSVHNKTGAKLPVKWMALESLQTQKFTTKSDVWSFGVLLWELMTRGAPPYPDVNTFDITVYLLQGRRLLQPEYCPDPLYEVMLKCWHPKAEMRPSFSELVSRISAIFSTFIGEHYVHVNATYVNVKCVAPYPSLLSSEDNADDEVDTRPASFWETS

Aurora kinase A = target: T1, Aurora kinase A (Homo sapiens, UniProt O14965); experiment: Inhibition of Aurora A
T1 sequence (O14965 whole entry): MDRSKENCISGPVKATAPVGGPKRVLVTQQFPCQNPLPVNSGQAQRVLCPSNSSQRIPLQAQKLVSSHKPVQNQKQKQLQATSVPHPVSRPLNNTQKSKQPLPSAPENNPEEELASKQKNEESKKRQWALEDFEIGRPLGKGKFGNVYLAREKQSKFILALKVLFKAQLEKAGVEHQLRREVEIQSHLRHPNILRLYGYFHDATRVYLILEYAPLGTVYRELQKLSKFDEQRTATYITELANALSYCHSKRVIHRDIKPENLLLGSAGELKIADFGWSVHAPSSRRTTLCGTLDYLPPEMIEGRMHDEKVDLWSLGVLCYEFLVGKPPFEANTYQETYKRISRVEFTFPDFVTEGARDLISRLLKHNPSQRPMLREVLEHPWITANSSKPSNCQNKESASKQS

Aurora kinase B = Aurora kinase B (Homo sapiens, UniProt Q96GD4); experiment: Inhibition of Aurora B
Aurora kinase B, sequence (Q96GD4 whole entry): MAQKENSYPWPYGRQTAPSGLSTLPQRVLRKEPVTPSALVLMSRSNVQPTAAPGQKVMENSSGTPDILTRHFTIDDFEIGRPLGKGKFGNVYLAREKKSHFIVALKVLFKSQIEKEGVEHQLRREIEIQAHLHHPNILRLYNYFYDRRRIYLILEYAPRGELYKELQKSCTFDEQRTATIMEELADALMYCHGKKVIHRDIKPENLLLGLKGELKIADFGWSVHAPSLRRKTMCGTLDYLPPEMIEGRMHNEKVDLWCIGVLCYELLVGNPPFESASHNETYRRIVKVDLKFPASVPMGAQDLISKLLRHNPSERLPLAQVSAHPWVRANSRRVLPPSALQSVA

HUVEC [12] = experiment: Inhibition of VEGF-induced proliferation of HUVEC; assay type: functional, cell-based; conditions: Homo sapiens
[13] = target: Vascular endothelial growth factor receptor 2 (Homo sapiens, UniProt P35968)
[14] = Clearance in Sprague-Dawley rat at 1 mg/kg, iv; assay type: ADME, organism-based; set-up: dose 1 mg/kg, route intravenous; conditions: in vivo; outline: as §2
Liver microsomes [15] = experiment: Metabolic stability assessed as covalent binding in absence of NADPH in rat liver microsomes at 10 uM after 1 hr; assay type: ADME, Microsome
Outline: (§4)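 14C-labelled compound at 10 µM with human or rat liver microsomes (1 mg/mL) in 0.1 M potassium phosphate pH 7.4, with or without 1 mM NADPH and 1 mM glutathione, 60 min; quenched with ice-cold acetonitrile. Pellet washed with 80% methanol and ethanol/ether, solubilized, protein by BCA, radioactivity by scintillation counting.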

Liver microsomes [16] = experiment: Metabolic stability assessed as covalent binding in presence of NADPH and GSH in rat liver microsomes at 10 uM after 1 hr; assay type: ADME, Microsome; outline: as §4
[17] = Volume of distribution at steady state in Sprague-Dawley rat at 1 mg/kg, iv; assay type: ADME, organism-based; set-up: dose 1 mg/kg, route intravenous; conditions: in vivo, read-out: Vdss
Outline: (§5)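 Male Sprague–Dawley rats given 1 mg/kg iv via femoral vein as DMSO solution or 10 mg/kg by oral gavage as OraPlus suspension, pH adjusted to 2.0–2.2 with methanesulfonic acid. Serial jugular blood over 12–24 h; plasma protein-precipitated with acetonitrile, quantified by LC-MS/MS (MRM) with internal standard; noncompartmental parameters.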

[18] = Half life in Sprague-Dawley rat at 1 mg/kg, iv; assay type: ADME, organism-based; set-up: dose 1 mg/kg, route intravenous; conditions: in vivo; outline: as §2
[19] = AUC (0 to infinity) in Sprague-Dawley rat at 10 mg/kg, po; assay type: ADME, organism-based; set-up: dose 10 mg/kg, route oral, time infinity; conditions: plasma; outline: as §2
[20] = Cmax in Sprague-Dawley rat at 10 mg/kg, po; assay type: ADME, organism-based; set-up: dose 10 mg/kg, route oral; conditions: in vivo; outline: as §2
[21] = Tmax in Sprague-Dawley rat at 10 mg/kg, po; assay type: ADME, organism-based; set-up: dose 10 mg/kg, route oral; conditions: in vivo; outline: as §5
[22] = Oral bioavailability in Sprague-Dawley rat at 10 mg/kg; assay type: ADME, organism-based; conditions: in vivo; outline: as §5
[23] = Aqueous solubility in 0.01 N Hcl; assay type: physicochemical
[24] = target: Vascular endothelial growth factor receptor 1 (Homo sapiens, UniProt P17948); experiment: Inhibition of human VEGFR1
[25] = target: Vascular endothelial growth factor receptor 3 (Homo sapiens) (UniProt P35916); experiment: Inhibition of human VEGFR3
[26] = target: Platelet-derived growth factor receptor alpha (Homo sapiens) (UniProt P16234); experiment: Inhibition of PDGFRalpha
[27] = target: Mast/stem cell growth factor receptor Kit (Homo sapiens) (UniProt P10721); experiment: Inhibition of c-Kit
[28] = target: Macrophage colony-stimulating factor 1 receptor (Homo sapiens) (UniProt P07333); experiment: Inhibition of c-fms
Macrophage colony-stimulating factor 1 receptor (Homo sapiens), sequence (P07333 whole entry): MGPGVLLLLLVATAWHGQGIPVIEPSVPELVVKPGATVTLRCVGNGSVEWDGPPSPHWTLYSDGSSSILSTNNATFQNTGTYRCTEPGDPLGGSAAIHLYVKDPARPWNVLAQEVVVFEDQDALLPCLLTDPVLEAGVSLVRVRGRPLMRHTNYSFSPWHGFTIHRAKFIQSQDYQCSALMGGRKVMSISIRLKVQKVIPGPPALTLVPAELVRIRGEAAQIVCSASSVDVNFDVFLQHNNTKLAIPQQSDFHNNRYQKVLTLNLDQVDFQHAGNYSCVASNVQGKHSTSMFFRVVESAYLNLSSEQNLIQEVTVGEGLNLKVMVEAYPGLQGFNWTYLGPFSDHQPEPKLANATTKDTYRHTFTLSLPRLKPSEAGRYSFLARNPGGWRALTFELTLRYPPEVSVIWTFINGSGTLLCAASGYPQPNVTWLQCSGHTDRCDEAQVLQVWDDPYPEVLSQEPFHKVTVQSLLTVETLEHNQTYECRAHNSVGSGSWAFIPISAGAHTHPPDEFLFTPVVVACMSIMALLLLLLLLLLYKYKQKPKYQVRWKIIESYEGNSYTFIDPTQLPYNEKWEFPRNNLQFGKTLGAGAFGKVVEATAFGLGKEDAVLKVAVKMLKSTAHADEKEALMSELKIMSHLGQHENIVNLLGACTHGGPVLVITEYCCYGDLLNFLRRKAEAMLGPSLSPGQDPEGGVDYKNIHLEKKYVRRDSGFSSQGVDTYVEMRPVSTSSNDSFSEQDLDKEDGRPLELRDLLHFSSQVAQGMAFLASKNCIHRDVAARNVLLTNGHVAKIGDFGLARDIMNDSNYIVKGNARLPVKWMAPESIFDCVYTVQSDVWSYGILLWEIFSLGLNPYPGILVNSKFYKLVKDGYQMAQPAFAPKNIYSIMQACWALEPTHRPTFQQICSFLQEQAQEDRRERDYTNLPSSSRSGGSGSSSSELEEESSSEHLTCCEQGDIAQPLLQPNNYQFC

[29] = target: Receptor-type tyrosine-protein kinase FLT3 (Homo sapiens) (UniProt P36888); experiment: Inhibition of Flt3
Receptor-type tyrosine-protein kinase FLT3 (Homo sapiens), sequence (P36888 whole entry): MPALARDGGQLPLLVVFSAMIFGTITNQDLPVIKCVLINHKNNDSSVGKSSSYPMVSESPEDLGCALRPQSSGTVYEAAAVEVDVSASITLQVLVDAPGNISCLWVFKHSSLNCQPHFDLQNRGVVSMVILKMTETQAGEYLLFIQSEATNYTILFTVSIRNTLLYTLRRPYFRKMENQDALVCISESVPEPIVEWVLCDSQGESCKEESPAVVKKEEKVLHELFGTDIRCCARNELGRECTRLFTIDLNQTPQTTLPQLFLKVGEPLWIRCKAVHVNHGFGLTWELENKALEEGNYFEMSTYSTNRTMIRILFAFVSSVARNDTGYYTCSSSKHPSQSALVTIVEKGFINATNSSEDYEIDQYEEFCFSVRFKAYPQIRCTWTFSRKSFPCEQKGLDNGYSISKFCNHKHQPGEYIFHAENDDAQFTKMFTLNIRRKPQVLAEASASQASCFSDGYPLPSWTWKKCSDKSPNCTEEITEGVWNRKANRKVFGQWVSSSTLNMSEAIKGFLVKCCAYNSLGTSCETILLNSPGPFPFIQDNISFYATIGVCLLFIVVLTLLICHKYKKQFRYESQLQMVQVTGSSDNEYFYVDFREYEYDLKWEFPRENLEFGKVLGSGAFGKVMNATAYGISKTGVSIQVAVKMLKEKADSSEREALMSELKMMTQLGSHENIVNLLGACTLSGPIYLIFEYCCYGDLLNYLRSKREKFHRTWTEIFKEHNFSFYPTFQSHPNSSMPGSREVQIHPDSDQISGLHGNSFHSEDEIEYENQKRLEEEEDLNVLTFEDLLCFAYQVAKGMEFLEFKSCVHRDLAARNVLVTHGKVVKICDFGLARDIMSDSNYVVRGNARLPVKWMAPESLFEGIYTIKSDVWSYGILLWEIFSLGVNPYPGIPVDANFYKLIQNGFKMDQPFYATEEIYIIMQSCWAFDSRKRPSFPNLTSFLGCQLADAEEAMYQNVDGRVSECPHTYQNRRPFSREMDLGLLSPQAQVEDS

[30] = target: Tyrosine-protein kinase Fgr (Homo sapiens, UniProt P09769); experiment: Inhibition of FGR
[31] = target: Tyrosine-protein kinase Lyn (Homo sapiens, UniProt P07948); experiment: Inhibition of Lyn
Mus musculus = experiment: Inhibition of VEGF-induced vascular permeability in HEK293 cells expressing mouse recombinant VEGF implanted in CD1 nu/nu mouse assessed as Matrigel plug at 10 mg/kg, po after 6 hrs; assay type: functional, organism-based; set-up: dose 10 mg/kg
Outline: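 HEK293 cells expressing murine VEGF (or vector) suspended in Matrigel, injected sc ventrally into CD-1 nu/nu mice. At 24 h, single oral gavage dose as OraPlus suspension; 6 h later Evans blue quantified in 1 cm2 skin over plug; plasma level taken at 6 h; n = 5/group.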

Rattus norvegicus = experiment: Inhibition of VEGF-induced angiogenesis in VEGF-soaked disk implanted in Sprague-Dawley rat cornea assessed as number of blood vessels intersecting the midpoint between disk and limbus after 7 days; assay type: functional; conditions: 168 h
[32] = AUC in VEGF-soaked disk implanted in Sprague-Dawley rat; assay type: ADME, organism-based; conditions: plasma
[33] = Cmax in VEGF-soaked disk implanted in Sprague-Dawley rat; assay type: ADME, organism-based; conditions: in vivo
Liver microsomes [34] = experiment: Metabolic stability assessed as covalent binding in presence of NADPH in human liver microsomes at 10 uM after 1 hr; assay type: ADME, Microsome; outline: as §4
Liver microsomes [35] = experiment: Metabolic stability assessed as covalent binding in absence of NADPH in human liver microsomes at 10 uM after 1 hr; assay type: ADME, Microsome; outline: as §4
Liver microsomes [36] = experiment: Metabolic stability assessed as covalent binding in presence of NADPH and GSH in human liver microsomes at 10 uM after 1 hr; assay type: ADME, Microsome; outline: as §4
Liver microsomes [37] = experiment: Metabolic stability assessed as covalent binding in presence of NADPH in rat liver microsomes at 10 uM after 1 hr; assay type: ADME, Microsome; outline: as §4
[38] = target: Tyrosine-protein kinase Lck (Homo sapiens, UniProt P06239); experiment: Inhibition of Lck
HUVEC [39] = experiment: Inhibition of bFGF-induced proliferation of HUVEC; assay type: functional, cell-based; conditions: Homo sapiens
Outline: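 HUVEC seeded at 3000/well in DMEM with 10% FBS, 22 h; 2 h preincubation with serial compound dilutions, then 50 ng/mL VEGF or 20 ng/mL bFGF for 72 h at 37 °C. Freeze–thaw, CyQuant DNA dye read-out; IC50 by four-parameter logistic fit, averaged over ≥2 experiments.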

[40] = target: Tyrosine-protein kinase ABL1 (Homo sapiens, UniProt P00519)

COCCNC(=O)c1cccc2cc(Oc3ccnc4cc(OC)c(C(N)=O)cc34)ccc12
Selectivity ratio (HUVEC [1]): >100 | microsomal CLint at 1 µM [2]: 95 µL/min/mg | microsomal CLint at 1 µM [3]: 4 µL/min/mg | clearance [4]: 50.8 mL/min/kg | Vd [5]: 0.751 L/kg | half-life [6]: 0.31 h | AUC(0-inf) [7]: 164 ng·h/mL | Cmax [8]: 61 ng/mL | Tmax [9]: 0.3 h | bioavailability [10]: 12% | IC50 (Angiopoietin-1 receptor): 8300 nM | IC50 [11]: 6700 nM | IC50 (Aurora kinase A): 8300 nM | IC50 (Aurora kinase B): 233 nM | IC50 (HUVEC [12]): 0.8 nM | IC50 [13]: 22 nM

COc1cc2nccc(Oc3ccc4c(C(=O)NC5CC5)cccc4c3)c2cc1OC
Selectivity ratio (HUVEC [1]): >100 | microsomal CLint at 1 µM [2]: 21 µL/min/mg | microsomal CLint at 1 µM [3]: 31 µL/min/mg | clearance [14]: 2.18 mL/min/kg | Stability (Liver microsomes [15]): 1.5 pmol/mg/h | Stability (Liver microsomes [16]): 153 pmol/mg/h | Vd [17]: 1.04 L/kg | half-life [18]: 8.4 h | AUC(0-inf) [19]: 50200 ng·h/mL | Cmax [20]: 6150 ng/mL | Tmax [21]: 2.5 h | bioavailability [22]: 66% | solubility [23]: > 200 µg/mL | Activity [24]: Active | Activity [25]: Active | Activity [26]: Active | Activity [27]: Active | Activity [28]: Active | Activity [29]: inactive | IC50 [30]: 396 nM | IC50 [31]: 27 nM | Cp (Mus musculus): 1 µM | ED50 (Rattus norvegicus): 0.01 mg/kg | AUC [32]: 0.32 µM·h | Cmax [33]: 20 nM | Stability (Liver microsomes [34]): 357 pmol/mg/h | Stability (Liver microsomes [35]): 1.5 pmol/mg/h | Stability (Liver microsomes [36]): 153 pmol/mg/h | Stability (Liver microsomes [37]): 60 pmol/mg/h | IC50 (Angiopoietin-1 receptor): 25000 nM | IC50 [11]: 20000 nM | IC50 [38]: 330 nM | IC50 (Aurora kinase A): 2000 nM | IC50 (Aurora kinase B): 118 nM | IC50 (HUVEC [12]): 0.91 nM | IC50 (HUVEC [39]): 170 nM | IC50 [40]: 466 nM
